Values after ≈ are worked out from the molar mass of the structure shown.
Columns and labels:
[1] = system: Liver; test: Stability in mouse liver microsomes assessed as compound remaining; type: ADME, Microsome
[2] = target: Cytochrome P450 2C19 (Homo sapiens, UniProt P33261); test: Inhibition of recombinant CYP2C19 expressed in baculovirus-infected insect cells using fluorogeinc substrate; type: ADME
Summary of the method: (§1)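 Recombinant CYP Supersomes premixed with fluorogenic substrate in potassium phosphate buffer and prewarmed 30 min at 37 °C with test substance. Reaction started with NADPH-regenerating system, incubated at 37 °C, then quenched with 80% acetonitrile/20% 0.5 M TRIS-base.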

[3] = target: Cytochrome P450 2D6 (Homo sapiens, UniProt P10635); test: Inhibition of recombinant CYP2D6 expressed in baculovirus-infected insect cells using fluorogeinc substrate; type: ADME; summary of the method: as §1
Chain of Cytochrome P450 2D6 (P10635 whole entry): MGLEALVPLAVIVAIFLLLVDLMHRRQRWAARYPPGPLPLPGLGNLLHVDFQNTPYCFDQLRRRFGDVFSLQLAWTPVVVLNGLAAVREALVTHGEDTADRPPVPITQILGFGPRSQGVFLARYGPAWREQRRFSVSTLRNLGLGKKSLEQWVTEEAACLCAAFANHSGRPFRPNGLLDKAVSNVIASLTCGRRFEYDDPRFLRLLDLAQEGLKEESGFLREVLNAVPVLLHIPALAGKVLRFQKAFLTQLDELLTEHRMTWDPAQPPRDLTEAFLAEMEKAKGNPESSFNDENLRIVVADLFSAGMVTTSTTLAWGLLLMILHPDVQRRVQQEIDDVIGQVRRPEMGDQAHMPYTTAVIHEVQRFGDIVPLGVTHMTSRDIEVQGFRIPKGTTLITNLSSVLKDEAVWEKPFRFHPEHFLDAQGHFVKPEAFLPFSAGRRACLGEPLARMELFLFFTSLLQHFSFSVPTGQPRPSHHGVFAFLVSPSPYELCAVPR

[4] = Thermodynamic solubility in pH 6.5 potassium phosphate buffer by HPLC method; type: physicochemical; conditions: read-out: Therm_solubility
Summary of the method: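 Thermodynamic equilibrium solubility. Compound standard dissolved in methanol, with DMSO added if needed, and mixed 1:1 with 50 mM potassium phosphate pH 6.5. Vortexed, sonicated 30 s, shaken 15−24 h at room temperature, centrifuged. Quantified by HPLC-UV at 210 or 254 nm against a calibration curve.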

[5] = target: T1, C-C chemokine receptor type 1 (Mus musculus, UniProt P51675); test: Displacement of [125I]MIP-1alpha from CCR1 in mouse WEHI 274.1 cells incubated for 60 mins; type: cell-based
T1 sequence (P51675 whole entry): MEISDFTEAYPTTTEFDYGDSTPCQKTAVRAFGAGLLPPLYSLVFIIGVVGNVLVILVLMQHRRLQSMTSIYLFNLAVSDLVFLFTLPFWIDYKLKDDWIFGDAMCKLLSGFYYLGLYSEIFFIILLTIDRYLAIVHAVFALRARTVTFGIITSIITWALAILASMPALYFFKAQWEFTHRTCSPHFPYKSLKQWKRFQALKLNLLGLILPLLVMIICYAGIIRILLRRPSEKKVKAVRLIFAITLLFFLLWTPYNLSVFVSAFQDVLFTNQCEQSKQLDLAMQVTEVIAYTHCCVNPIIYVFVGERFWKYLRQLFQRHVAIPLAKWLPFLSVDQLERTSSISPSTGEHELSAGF
Summary of the method: (§2)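 Cross-species binding using human 125I-MIP-1α at 0.08 nM final. Nonspecific binding measured with excess unlabeled ligand. Incubated 60 min at room temperature, washed, air-dried, filters gamma-counted. Cells were the mouse WEHI 274.1 line, rat thioglycollate-elicited peritoneal cells, and rabbit peripheral blood mononuclear cells.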

[6] = AUC in mouse at 2.5 mg/kg, iv; type: ADME, organism-based; design: dose 2.5 mg/kg, route intravenous; conditions: plasma
[7] = Half life in mouse at 2.5 mg/kg, iv; type: ADME, organism-based; design: dose 2.5 mg/kg, route intravenous; conditions: in vivo
[8] = Clearance in mouse at 2.5 mg/kg, iv; type: ADME, organism-based; design: dose 2.5 mg/kg, route intravenous; conditions: in vivo
[9] = target: C-C chemokine receptor type 2 (Homo sapiens, UniProt P41597); test: Displacement of [125I]MCP1 from CCR2 in human THP1 cells; type: cell-based, THP-1
Chain of C-C chemokine receptor type 2 (P41597 whole entry): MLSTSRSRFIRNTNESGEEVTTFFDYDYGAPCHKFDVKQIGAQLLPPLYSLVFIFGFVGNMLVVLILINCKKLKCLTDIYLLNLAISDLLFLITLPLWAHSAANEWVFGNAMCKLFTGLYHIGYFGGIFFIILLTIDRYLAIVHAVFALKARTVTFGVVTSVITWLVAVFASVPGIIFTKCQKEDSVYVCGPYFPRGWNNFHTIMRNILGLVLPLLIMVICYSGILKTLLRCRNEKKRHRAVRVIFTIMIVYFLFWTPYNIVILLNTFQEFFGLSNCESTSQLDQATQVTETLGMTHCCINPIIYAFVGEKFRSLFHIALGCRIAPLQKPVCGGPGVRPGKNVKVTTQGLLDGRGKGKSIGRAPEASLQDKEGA

[10] = AUC in mouse at 5.2 mg/kg, po; type: ADME, organism-based; design: dose 5.2 mg/kg, route oral; conditions: plasma
[11] = Oral bioavailability life in mouse at 5.2 mg/kg; type: ADME, organism-based; conditions: in vivo
[12] = target: T2, C-C chemokine receptor type 1 (Homo sapiens, UniProt P32246); test: Displacement of [125I]MIP-1alpha from CCR1 in human THP1 cells; type: cell-based, THP-1
T2 sequence (P32246 whole entry): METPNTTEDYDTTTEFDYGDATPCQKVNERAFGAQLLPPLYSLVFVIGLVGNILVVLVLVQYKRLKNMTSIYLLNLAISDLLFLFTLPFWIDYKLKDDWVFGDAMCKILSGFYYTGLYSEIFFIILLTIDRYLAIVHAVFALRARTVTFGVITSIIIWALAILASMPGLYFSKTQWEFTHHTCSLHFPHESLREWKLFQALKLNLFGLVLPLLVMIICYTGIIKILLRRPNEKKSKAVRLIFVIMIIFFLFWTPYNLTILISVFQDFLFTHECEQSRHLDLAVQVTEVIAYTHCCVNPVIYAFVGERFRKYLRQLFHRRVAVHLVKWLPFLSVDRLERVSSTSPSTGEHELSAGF
Summary of the method: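 THP-1 cells, 1 × 105, mixed with WGA PS SPA beads in RPMI 1640 (no phenol red) with 50 mM HEPES, 5 mM MgCl2, 1 mM CaCl2, 0.1% BSA. Compound in 3-fold dilutions, 8 μM to 140 pM final. [125I]-MIP-1α at 0.1 nM final. Incubated 12 h at room temperature, imaged by LEADseeker. Duplicates; IC50 from four-parameter logistic fit after nonspecific correction.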

[13] = target: T2, C-C chemokine receptor type 1; test: Antagonist activity at CCR1 in human THP1 cells assessed as inhibition of CK-8beta-induced calcium flux by FLIPR; type: functional, cell-based, THP-1
[14] = system: Liver microsomes; test: Stability in rat liver microsomes assessed as compound remaining; type: ADME, Microsome
[15] = target: Cytochrome P450 2C9 (Homo sapiens, UniProt P11712); test: Inhibition of recombinant CYP2C9 expressed in baculovirus-infected insect cells using fluorogeinc substrate; type: ADME; summary of the method: as §1
Chain of Cytochrome P450 2C9 (P11712 whole entry): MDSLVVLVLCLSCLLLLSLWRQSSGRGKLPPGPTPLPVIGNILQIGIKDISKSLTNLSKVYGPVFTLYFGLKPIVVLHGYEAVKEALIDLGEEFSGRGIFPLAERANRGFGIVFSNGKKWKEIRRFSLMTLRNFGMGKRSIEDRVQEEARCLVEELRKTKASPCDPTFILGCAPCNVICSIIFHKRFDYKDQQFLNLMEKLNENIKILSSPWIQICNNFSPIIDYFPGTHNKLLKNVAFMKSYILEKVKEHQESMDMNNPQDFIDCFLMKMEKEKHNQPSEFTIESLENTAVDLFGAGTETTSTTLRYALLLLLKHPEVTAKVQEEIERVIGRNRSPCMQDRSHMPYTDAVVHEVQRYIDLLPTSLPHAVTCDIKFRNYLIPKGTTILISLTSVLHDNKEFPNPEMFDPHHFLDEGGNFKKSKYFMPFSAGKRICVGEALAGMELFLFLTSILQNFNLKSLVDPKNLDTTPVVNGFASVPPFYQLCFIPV

[16] = target: T3, C-C chemokine receptor type 1 (Rattus norvegicus, UniProt A6I4C9); test: Displacement of [125I]MIP-1alpha from CCR1 in rat thioglycolate-elicited peritoneal cells incubated for 60 mins; summary of the method: as §2
T3 sequence (A6I4C9 whole entry): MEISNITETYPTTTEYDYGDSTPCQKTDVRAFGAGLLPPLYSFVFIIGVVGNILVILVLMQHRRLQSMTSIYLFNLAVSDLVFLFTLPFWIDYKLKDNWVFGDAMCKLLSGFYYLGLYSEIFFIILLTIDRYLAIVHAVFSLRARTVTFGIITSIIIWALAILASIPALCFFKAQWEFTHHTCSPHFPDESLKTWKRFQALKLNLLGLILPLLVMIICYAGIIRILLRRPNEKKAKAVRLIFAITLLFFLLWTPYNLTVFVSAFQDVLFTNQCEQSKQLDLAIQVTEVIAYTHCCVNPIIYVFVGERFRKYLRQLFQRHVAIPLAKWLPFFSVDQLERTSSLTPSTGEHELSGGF

[17] = target: T2, C-C chemokine receptor type 1; test: Antagonist activity at CCR1 in human THP1 cells assessed as inhibition of MIP-1alpha-induced calcium flux by FLIPR; type: functional, cell-based, THP-1
Summary of the method: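 THP-1 cells loaded with fluo-3 AM and resuspended in assay buffer containing probenecid. Calcium flux was followed on FLIPR after adding MIP-1α at 20 nM. Compound effect was taken as the change in base-to-peak excursion relative to control. Run in duplicate.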

[18] = target: C-C chemokine receptor type 3 (Homo sapiens, UniProt P51677); test: Displacement of [125I]eotaxin from human CCR3 expressed in CHO CCR3/2 chimeric cells by scintillation counting; type: cell-based
Chain of C-C chemokine receptor type 3 (P51677 whole entry, looked up): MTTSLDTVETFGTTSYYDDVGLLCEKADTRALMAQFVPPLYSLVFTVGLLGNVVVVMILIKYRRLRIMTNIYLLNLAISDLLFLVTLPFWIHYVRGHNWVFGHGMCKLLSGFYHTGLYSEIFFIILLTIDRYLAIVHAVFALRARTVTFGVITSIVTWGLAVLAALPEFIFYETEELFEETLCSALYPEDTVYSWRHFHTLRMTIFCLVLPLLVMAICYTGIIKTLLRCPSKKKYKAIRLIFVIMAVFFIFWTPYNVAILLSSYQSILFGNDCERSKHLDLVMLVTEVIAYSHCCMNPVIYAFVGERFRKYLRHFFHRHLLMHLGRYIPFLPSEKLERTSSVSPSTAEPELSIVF
Summary of the method: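 Compound 11-point 3-fold dilutions, 40 μM to 0.7 nM final. 125I-Eotaxin at 0.2 nM final. Incubated 3 h at room temperature; nonspecific binding set with 100 nM eotaxin. Duplicates.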

[19] = system: Liver microsomes; test: Stability in human liver microsomes assessed as compound remaining; type: ADME, Microsome
[20] = Half life in mouse at 5.2 mg/kg, po; type: ADME, organism-based; design: dose 5.2 mg/kg, route oral; conditions: in vivo
[21] = target: Cytochrome P450 3A4 (Homo sapiens, UniProt P08684); test: Inhibition of recombinant CYP3A4 expressed in baculovirus-infected insect cells using fluorogeinc substrate; type: ADME; summary of the method: as §1
Chain of Cytochrome P450 3A4 (P08684 whole entry): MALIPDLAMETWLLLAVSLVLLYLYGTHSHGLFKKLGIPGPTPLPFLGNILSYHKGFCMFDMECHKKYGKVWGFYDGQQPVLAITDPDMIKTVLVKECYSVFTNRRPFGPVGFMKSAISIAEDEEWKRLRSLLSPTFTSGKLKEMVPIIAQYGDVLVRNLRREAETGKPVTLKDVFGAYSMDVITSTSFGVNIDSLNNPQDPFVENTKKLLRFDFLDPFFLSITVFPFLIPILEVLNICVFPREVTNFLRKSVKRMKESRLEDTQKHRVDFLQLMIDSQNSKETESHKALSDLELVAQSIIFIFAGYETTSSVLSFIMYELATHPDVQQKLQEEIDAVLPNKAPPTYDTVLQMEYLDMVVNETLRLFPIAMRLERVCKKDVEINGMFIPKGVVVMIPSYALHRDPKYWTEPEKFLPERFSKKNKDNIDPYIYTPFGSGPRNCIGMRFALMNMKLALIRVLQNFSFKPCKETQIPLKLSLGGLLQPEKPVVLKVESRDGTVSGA

[22] = target: T4, Chemokine receptor (Oryctolagus cuniculus, UniProt Q9MYJ9); test: Displacement of [125I]MIP-1alpha from CCR1 in rabbit PBMCs incubated for 60 mins; summary of the method: as §2
T4 sequence (Q9MYJ9 whole entry): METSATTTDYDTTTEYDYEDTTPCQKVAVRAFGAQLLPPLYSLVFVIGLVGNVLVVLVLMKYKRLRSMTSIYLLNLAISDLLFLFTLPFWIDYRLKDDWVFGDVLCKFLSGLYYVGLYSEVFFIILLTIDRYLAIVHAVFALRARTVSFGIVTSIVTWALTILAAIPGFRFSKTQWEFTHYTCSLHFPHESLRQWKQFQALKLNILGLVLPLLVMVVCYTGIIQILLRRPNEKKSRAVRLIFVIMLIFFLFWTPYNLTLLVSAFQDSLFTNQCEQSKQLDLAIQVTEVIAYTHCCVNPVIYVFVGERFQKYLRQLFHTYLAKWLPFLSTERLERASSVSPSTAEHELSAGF

[23] = target: C-C chemokine receptor type 5 (Homo sapiens, UniProt P51681); test: Displacement of [125I]MIP-1beta from human CCR5 expressed in HT1080 cells by scintillation counting; type: cell-based, HT-1080
Chain of C-C chemokine receptor type 5 (P51681 whole entry): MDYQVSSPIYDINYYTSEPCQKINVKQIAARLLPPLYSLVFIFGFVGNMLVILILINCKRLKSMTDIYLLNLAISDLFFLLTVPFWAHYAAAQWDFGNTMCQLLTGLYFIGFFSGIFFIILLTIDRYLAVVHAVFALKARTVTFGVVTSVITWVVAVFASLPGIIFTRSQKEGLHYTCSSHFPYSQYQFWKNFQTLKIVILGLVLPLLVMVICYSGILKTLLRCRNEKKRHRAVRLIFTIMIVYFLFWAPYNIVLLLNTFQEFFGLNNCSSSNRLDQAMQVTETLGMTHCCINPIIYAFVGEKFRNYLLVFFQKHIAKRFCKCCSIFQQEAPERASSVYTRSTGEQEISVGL
Summary of the method: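 SPA using membranes from HT1080 cells stably expressing RAGE-activated human CCR5, 10 μg protein per well, with PVT-WGA-PS beads. Compound 11-point 3-fold dilutions, 40 μM to 0.7 nM final. 125I-MIP-1β at 0.1 nM final. Incubated 4 h at room temperature, read on TopCount.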

[24] = Cmax in mouse at 5.2 mg/kg, po; type: ADME, organism-based; design: dose 5.2 mg/kg, route oral; conditions: in vivo
[25] = Volume of distribution at steady state in mouse at 2.5 mg/kg, iv; type: ADME, organism-based; design: dose 2.5 mg/kg, route intravenous; conditions: in vivo, read-out: Vdss
[26] = target: Voltage-gated inwardly rectifying potassium channel KCNH2 (Homo sapiens, UniProt Q12809); test: Inhibition of human ERG expressed in HEK293 cells assessed as reduction in peak tail current by whole cell patch clamp assay; type: cell-based
Chain of Voltage-gated inwardly rectifying potassium channel KCNH2 (Q12809 whole entry): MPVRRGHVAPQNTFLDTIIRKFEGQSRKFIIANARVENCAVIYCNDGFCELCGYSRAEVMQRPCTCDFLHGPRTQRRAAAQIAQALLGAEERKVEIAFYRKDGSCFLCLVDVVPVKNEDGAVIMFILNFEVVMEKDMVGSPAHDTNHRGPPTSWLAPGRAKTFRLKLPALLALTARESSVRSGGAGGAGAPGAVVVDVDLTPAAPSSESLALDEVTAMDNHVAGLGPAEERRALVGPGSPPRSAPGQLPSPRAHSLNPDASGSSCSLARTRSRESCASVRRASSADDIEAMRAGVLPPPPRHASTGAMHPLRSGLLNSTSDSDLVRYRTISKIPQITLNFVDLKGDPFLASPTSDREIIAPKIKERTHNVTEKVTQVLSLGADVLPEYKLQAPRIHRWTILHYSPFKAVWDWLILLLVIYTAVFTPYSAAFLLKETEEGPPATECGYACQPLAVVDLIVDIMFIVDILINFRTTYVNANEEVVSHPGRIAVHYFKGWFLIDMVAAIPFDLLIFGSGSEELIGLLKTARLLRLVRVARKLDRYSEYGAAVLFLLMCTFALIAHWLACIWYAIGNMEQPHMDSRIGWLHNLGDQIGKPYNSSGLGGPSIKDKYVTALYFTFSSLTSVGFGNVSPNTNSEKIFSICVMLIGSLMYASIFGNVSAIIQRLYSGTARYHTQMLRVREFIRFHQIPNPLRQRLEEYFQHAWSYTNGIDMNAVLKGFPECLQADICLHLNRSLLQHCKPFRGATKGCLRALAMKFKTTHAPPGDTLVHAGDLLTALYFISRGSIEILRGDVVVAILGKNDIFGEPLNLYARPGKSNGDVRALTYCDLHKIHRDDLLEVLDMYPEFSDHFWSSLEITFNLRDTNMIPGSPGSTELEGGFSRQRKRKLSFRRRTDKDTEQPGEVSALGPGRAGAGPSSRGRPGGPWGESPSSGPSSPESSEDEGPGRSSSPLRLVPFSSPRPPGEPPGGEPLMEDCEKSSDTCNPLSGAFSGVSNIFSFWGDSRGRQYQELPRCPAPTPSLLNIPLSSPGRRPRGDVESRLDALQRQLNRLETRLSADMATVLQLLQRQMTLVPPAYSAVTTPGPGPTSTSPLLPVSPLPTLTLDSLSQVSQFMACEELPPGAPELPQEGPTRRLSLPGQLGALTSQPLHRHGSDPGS
Summary of the method: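 Whole-cell patch clamp on HEK-293 cells stably expressing the hERG α subunit. Inhibition measured on peak tail current. Aqueous buffer at pH 7.4, room temperature, no protein present.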

Chain of Cytochrome P450 2C19 (P33261 whole entry): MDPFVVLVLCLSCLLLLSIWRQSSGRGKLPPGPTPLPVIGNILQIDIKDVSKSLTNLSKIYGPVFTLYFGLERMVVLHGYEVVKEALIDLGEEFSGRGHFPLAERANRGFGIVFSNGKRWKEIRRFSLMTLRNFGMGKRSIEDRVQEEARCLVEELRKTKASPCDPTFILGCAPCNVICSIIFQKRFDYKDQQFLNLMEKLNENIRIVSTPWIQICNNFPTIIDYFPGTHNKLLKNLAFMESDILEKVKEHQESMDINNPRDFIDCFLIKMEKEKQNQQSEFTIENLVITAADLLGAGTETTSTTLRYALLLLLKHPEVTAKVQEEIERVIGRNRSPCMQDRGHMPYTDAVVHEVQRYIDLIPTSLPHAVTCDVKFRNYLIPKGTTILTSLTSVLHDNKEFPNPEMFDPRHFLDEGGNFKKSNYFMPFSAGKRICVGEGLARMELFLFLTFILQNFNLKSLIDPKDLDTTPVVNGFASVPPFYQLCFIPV

- Stability [1]: 73%
- IC50 [2]: > 40 µM
- IC50 [3]: > 40 µM
- solubility thermodynamic [4]: 1 µg/mL (≈ 2.51 µM)
- IC50 [5]: > 25 µM
- AUC [6]: 5.9 µM·h
- half-life [7]: 6.9 h
- clearance [8]: 12.5 mL/min/kg
- IC50 [9]: > 20 µM
- AUC [10]: 6.6 µM·h
- bioavailability [11]: 52%
- IC50 [12]: 0.028 µM
- IC50 [13]: 0.085 µM
- Stability [14]: 83%
- IC50 [15]: > 40 µM
- IC50 [16]: > 30 µM
- IC50 [17]: 0.015 µM
- IC50 [18]: > 30 µM
- Stability [19]: 100%
- half-life [20]: 5.2 h
- IC50 [21]: > 40 µM
- IC50 [22]: 0.55 µM
- IC50 [23]: > 20 µM
- Cmax [24]: 3.1 µM
- Vd [25]: 4.8 L/kg
SMILES: CC(C)[C@@H](NC(=O)c1ccccc1)C(=O)N1CCC(c2ccc(Cl)cc2)CC1
- IC50 [26]: 7 µM
